Structures can show the parent of a compound that is named as a salt.
Assays:
[1] = biological target: T1, DNA topoisomerase 2-alpha (Homo sapiens, UniProt P11388); experiment: Inhibition of human topoisomerase-2 alpha at 100 uM using supercoiled pBR322 DNA as substrate after 30 mins by agarose gel electrophoresis method relative to control
[2] = Cytotoxicity against human HCT15 cells assessed as reduction in cell growth after 72 hrs by CCK8 assay; assay type: functional, cell-based; conditions: HCT-15, 72 h
Summary of the method: (§1)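 Cells (2~4 x 10^4 per well) seeded overnight in media with 10% FBS, 37 °C, 5% CO₂, then exposed to graded compound concentrations for 72 h. CCK-8 solution added for a further 4 h; absorbance read at 450 nm. IC₅₀ from four-parameter logistic fit; adriamycin, etoposide and camptothecin as positive controls.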

[3] = Cytotoxicity against human NCI-N87 cells assessed as reduction in cell growth after 72 hrs by CCK8 assay; assay type: functional, cell-based; conditions: NCI-N87, 72 h; summary of the method: as §1
[4] = Cytotoxicity against human T47D cells assessed as reduction in cell growth after 72 hrs by CCK8 assay; assay type: functional, cell-based; summary of the method: as §1
[5] = Cytotoxicity against human HeLa cells assessed as reduction in cell growth after 72 hrs by CCK8 assay; assay type: functional, cell-based; summary of the method: as §1
[6] = biological target: T1, DNA topoisomerase 2-alpha; experiment: Inhibition of human topoisomerase-2 alpha at 20 uM using supercoiled pBR322 DNA as substrate after 30 mins by agarose gel electrophoresis relative to control

T1 sequence (P11388 whole entry): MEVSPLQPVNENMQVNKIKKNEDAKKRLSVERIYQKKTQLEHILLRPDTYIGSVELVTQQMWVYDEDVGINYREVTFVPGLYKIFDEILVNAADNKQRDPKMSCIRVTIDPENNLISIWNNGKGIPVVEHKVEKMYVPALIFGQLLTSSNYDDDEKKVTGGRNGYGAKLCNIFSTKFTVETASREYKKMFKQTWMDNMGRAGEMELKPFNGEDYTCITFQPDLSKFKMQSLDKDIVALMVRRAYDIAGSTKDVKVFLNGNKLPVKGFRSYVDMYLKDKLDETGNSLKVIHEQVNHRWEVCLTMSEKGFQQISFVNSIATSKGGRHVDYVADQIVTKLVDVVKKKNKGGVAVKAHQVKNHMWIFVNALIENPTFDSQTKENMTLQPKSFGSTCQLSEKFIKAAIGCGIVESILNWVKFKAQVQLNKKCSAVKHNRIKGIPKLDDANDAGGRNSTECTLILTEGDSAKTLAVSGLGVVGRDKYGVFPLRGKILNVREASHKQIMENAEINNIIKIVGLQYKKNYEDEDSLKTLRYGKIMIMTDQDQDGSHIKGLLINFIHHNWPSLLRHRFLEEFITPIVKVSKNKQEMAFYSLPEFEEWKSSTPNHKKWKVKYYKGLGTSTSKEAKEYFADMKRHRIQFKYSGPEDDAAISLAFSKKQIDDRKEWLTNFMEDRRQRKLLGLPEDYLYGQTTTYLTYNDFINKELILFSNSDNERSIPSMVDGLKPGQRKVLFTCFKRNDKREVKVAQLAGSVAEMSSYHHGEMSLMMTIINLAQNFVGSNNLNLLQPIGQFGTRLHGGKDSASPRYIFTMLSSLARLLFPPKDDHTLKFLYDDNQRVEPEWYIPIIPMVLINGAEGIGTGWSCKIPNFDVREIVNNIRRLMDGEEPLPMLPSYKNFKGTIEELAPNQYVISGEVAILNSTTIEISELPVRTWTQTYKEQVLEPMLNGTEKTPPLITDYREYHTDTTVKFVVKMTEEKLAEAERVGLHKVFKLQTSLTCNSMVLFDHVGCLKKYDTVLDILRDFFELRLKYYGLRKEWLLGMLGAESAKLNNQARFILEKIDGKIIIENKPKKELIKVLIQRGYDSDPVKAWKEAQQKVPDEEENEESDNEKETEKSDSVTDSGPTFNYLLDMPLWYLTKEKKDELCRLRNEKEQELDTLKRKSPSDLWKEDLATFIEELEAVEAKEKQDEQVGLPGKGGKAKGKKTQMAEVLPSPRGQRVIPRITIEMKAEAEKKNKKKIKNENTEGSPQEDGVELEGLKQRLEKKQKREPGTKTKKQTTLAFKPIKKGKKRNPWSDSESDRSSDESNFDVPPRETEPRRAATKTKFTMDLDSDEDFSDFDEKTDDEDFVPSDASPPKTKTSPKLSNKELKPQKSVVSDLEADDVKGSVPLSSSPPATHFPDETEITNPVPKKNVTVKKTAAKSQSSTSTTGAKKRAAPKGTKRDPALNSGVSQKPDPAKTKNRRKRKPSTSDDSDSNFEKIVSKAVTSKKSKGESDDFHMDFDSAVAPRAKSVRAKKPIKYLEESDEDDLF

| Compound | inhibition [1] [%] | inhibition [6] [%] | IC50 [2] [nM] | IC50 [3] [nM] | IC50 [4] [nM] | IC50 [5] [nM] |
| --- | --- | --- | --- | --- | --- | --- |
| CCCCOc1cc(OCC2CO2)cc2oc3c(OC)cccc3c(=O)c12 (configuration not stated) | 14.1 | – | 220 | 310 | 1630 | 1080 |
| CCCCCOc1cc(OCC2CO2)cc2oc3ccccc3c(=O)c12 (configuration not stated) | 0 | – | 3280 | 11000 | > 50000 | 1790 |
| O=c1c2ccccc2oc2cc(OCC3CO3)cc(OCc3ccccc3)c12 (configuration not stated) | 0 | – | 1500 | 5070 | 3060 | 1920 |
| CCCCNCC(O)COc1cc(OCCCC)c2c(=O)c3cccc(OC)c3oc2c1 (configuration not stated) | 24.2 | – | 6020 | 1640 | 1130 | 7650 |
| COc1cccc2c(=O)c3c(OCc4cccc(Cl)c4)cc(OCC4CO4)cc3oc12 (configuration not stated) | 1.7 | – | 170 | 950 | 1550 | 1700 |
| CCCCNCC(O)COc1cc(OCC)c2c(=O)c3ccccc3oc2c1 (configuration not stated) | 4.8 | – | 28200 | 1770 | 7020 | > 50000 |
| COc1cccc(COc2cc(OCC3CO3)cc3oc4c(OC)cccc4c(=O)c23)c1 (configuration not stated) | 0 | – | 350 | 1320 | 4050 | 2430 |
| CCCCNCC(O)COc1cc(OCc2ccccc2)c2c(=O)c3cccc(OC)c3oc2c1 (configuration not stated) | 51.6 | 11.1 | 2080 | 1230 | 2400 | 2250 |
| COc1cccc(COc2cc(OCC3CO3)cc3oc4ccccc4c(=O)c23)c1 (configuration not stated) | 0 | – | 1490 | 3260 | 3730 | 1570 |
| CCCCNCC(O)COc1cc(OCc2cccc(C(F)(F)F)c2)c2c(=O)c3cccc(OC)c3oc2c1 (configuration not stated) | 58.1 | 14.2 | 2620 | 1980 | 2000 | 2620 |
| CCCCNCC(O)COc1cc(OCc2cccc(Cl)c2)c2c(=O)c3cccc(OC)c3oc2c1 (configuration not stated) | 45.4 | 6.3 | 1590 | 1160 | 670 | 2400 |
| CCCCNCC(O)COc1cc(OCc2cccc(C(F)(F)F)c2)c2c(=O)c3ccccc3oc2c1 (configuration not stated) | 64.6 | 9.3 | 2450 | 240 | 140 | 2260 |
| CCCCNCC(O)COc1cc(OCc2cccc(Cl)c2)c2c(=O)c3ccccc3oc2c1 (configuration not stated) | 56.3 | 22.4 | 2240 | 170 | 1170 | 2830 |
| COc1cccc2c1C(=O)c1c(O)c3c(c(O)c1C2=O)C[C@@](O)(C(=O)CO)C[C@@H]3O[C@H]1C[C@H](N)[C@H](O)[C@H](C)O1 [DOXORUBICIN HYDROCHLORIDE] | – | – | – | 710 | 1420 | 1700 |
| COc1ccc(COc2cc(OCC3CO3)cc3oc4ccccc4c(=O)c23)cc1 (configuration not stated) | 0 | – | 1720 | 3730 | 2960 | 1580 |
| CCCCNCC(O)COc1cc(OCCCC)c2c(=O)c3ccccc3oc2c1 (configuration not stated) | 27.1 | – | 8610 | 1630 | 1540 | 2070 |
| COc1ccc(COc2cc(OCC3CO3)cc3oc4c(OC)cccc4c(=O)c23)cc1 (configuration not stated) | 0 | – | 420 | 1410 | 7680 | 1740 |
| CCCCOc1cc(OCC2CO2)cc2oc3ccccc3c(=O)c12 (configuration not stated) | 0 | – | 2450 | 4550 | 3750 | 1810 |
| CCCCNCC(O)COc1cc(OC(C)C)c2c(=O)c3cccc(OC)c3oc2c1 (configuration not stated) | 7.5 | – | 9600 | 80 | 2670 | 14400 |
| O=c1c2ccccc2oc2cc(OCC3CO3)cc(OCc3cccc(C(F)(F)F)c3)c12 (configuration not stated) | 0 | – | 5080 | 1360 | 2300 | 4280 |
| CC[C@@]1(O)C(=O)OCc2c1cc1n(c2=O)Cc2cc3ccccc3nc2-1 [CAMPTOTHECIN] | – | – | 1.4 | 600 | 80 | 130 |
| CCOc1cc(OCC2CO2)cc2oc3ccccc3c(=O)c12 (configuration not stated) | 0 | – | 3960 | 3910 | 3600 | 800 |
| COc1cccc2c(=O)c3c(OCCc4cccc(Cl)c4)cc(OCC4CO4)cc3oc12 (configuration not stated) | 0 | – | 1080 | 1110 | 2740 | 470 |

Further lines, with some results ahead:

| inhibition [1] [%] | inhibition [6] [%] | Compound | IC50 [2] [nM] | IC50 [3] [nM] | IC50 [4] [nM] | IC50 [5] [nM] |
| --- | --- | --- | --- | --- | --- | --- |
| 0 | – | O=c1c2ccccc2oc2cc(OCC3CO3)cc(OCCc3cccc(Cl)c3)c12 (configuration not stated) | 4130 | 3180 | 1360 | 1460 |
| 0 | – | O=c1c2ccccc2oc2cc(OCC3CO3)cc(OCc3cccc(Cl)c3)c12 (configuration not stated) | 1960 | 1890 | 3300 | 3570 |
| 0 | – | COc1cccc2c(=O)c3c(OCc4cccc(C(F)(F)F)c4)cc(OCC4CO4)cc3oc12 (configuration not stated) | 360 | 2240 | 2870 | 4270 |
| 10.7 | – | CCCCNCC(O)COc1cc(OCC)c2c(=O)c3cccc(OC)c3oc2c1 (configuration not stated) | 10600 | 2240 | 4280 | 23500 |
| 5 | – | CCCCCOc1cc(OCC2CO2)cc2oc3c(OC)cccc3c(=O)c12 (configuration not stated) | 370 | 1690 | 4570 | 4060 |
| 29.4 | – | CCCCCOc1cc(OCC(O)CNCCCC)cc2oc3ccccc3c(=O)c12 (configuration not stated) | 4580 | 60 | 1270 | 2560 |
| 3.3 | – | COc1cccc2c(=O)c3c(OCc4ccccc4)cc(OCC4CO4)cc3oc12 (configuration not stated) | 340 | 1750 | 2020 | 1660 |
| 0.1 | – | CC(C)Oc1cc(OCC2CO2)cc2oc3ccccc3c(=O)c12 (configuration not stated) | 1630 | 290 | 1940 | 1620 |
| 1.5 | – | COc1cccc2c(=O)c3c(OC(C)C)cc(OCC4CO4)cc3oc12 (configuration not stated) | 310 | 3120 | 1750 | 1870 |
| 0 | – | O=c1c2ccccc2oc2cc(OCC3CO3)cc(OCCc3ccc(Cl)cc3)c12 (configuration not stated) | 5270 | 2020 | 970 | 4910 |
| 1.5 | – | CCCCNCC(O)COc1cc(OC(C)C)c2c(=O)c3ccccc3oc2c1 (configuration not stated) | 43400 | 2050 | 4710 | 36600 |
| 2.5 | – | CCOc1cc(OCC2CO2)cc2oc3c(OC)cccc3c(=O)c12 (configuration not stated) | 820 | 1190 | 830 | 1170 |
| 0 | – | COc1cccc2c(=O)c3c(OCCc4ccc(Cl)cc4)cc(OCC4CO4)cc3oc12 (configuration not stated) | 45200 | 1490 | > 50000 | > 50000 |

— ChEMBL document CHEMBL3870311, “Synthesis and biological evaluation of C1-O-substituted-3-(3-butylamino-2-hydroxy-propoxy)-xanthen-9-one as topoisomerase IIα catalytic inhibitors” (Eur J Med Chem, 2016)
